Experimental data reported in paper PMC5933427 (Chemical Science, 2016).

Key:
[1] = test system: HeLa; experiment: MTT cytotoxicity assay; type: cell-based, human; settings: read-out: IC50 HeLa, 48 h
Summary of the method: (§1)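 Cancer lines and normal LO2 cells were incubated with test compound for 48 h before viability was assessed. IC50 values reported as means ± SD.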

[2] = test system: A549; experiment: MTT cytotoxicity assay; type: cell-based, human; settings: 48 h; for IC50: read-out: IC50 A549, MTT
Summary of the method: as §1

[3] = test system: cisplatin-resistant A549 (A549R); experiment: MTT cytotoxicity assay; type: cell-based, human; settings: for IC50: read-out: IC50 A549R, 48 h, MTT; for cross-resistance with cisplatin: cisplatin-resistant A549R cells
Summary of the method: as §1

[4] = test system: MDB-MA-231; experiment: MTT cytotoxicity assay; type: cell-based, human; settings: read-out: IC50 MDB-MA-231, 48 h
Summary of the method: as §1

[5] = test system: PC3; experiment: MTT cytotoxicity assay; type: cell-based, human; settings: read-out: IC50 PC3, 48 h
Summary of the method: as §1

[6] = test system: LO2; experiment: MTT cytotoxicity assay; type: cell-based; settings: read-out: IC50 LO2, 48 h, human normal liver cells
Summary of the method: as §1

[7] = Lipophilicity, shake-flask log Po/w; type: physicochemical; settings: octanol/water
[8] = test system: A549 cells; experiment: Intracellular ATP quantification; type: cell-based, human; settings: for impact on intracellular ATP levels: A549, 6 h, versus control cells; for intracellular ATP level: A549, 10 μM, 6 h, control 86.3 ± 1.0 nM
Summary of the method: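 A549 cells exposed for 6 h to vehicle or to test compound across several concentrations. Intracellular ATP content measured and reported in nM, relative to vehicle-treated control cells.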

[9] = test system: A549 cells; experiment: MMP analysis, JC-1 flow cytometry; type: cell-based, human; settings: A549, 10 μM, 6 h, control 6.6 ± 0.7%
[10] = test system: A549 cells; experiment: Mitochondrial bioenergetics, Seahorse OCR; type: cell-based, human; settings: for non-mitochondrial respiration: after rotenone/antimycin A; for ATP production (coupled respiration, OCR): oligomycin; for ATP production (coupled respiration, OCR) / basal OCR: versus control
Summary of the method: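 Oxygen consumption rate of treated A549 cells measured on a Seahorse XF24 analyser. Sequential injections: oligomycin 0.75 μM, FCCP 0.6 μM, then rotenone 0.5 μM plus antimycin A 0.5 μM. OCR normalised to protein by BCA assay. Basal respiration = basal OCR minus post-rotenone/antimycin OCR. ATP-linked respiration = basal minus post-oligomycin OCR. Non-mitochondrial respiration = OCR remaining after rotenone/antimycin.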

[11] = test system: A549 cells; experiment: Intracellular ROS detection, H2DCFDA flow cytometry; type: cell-based, human; settings: A549, 10 μM, 6 h
[12] = test system: A549 cells; experiment: MTT viability with NAC pretreatment; type: cell-based, human; settings: A549, NAC 10 mM 1 h, then 24 h
[13] = test system: A549 cells; experiment: Cell cycle analysis, PI flow cytometry; type: cell-based, human; settings: A549, 2.5 μM, 24 h; control 57.4 ± 3.1%
[14] = test system: caspase-3/7 in A549 cells; experiment: Caspase-3/7 activity, Caspase-Glo assay; type: cell-based, human; settings: A549, 10 μM, 12 h
[15] = test system: A549 cells; experiment: MTT viability with z-VAD-fmk pretreatment; type: cell-based, human; settings: A549, z-VAD-fmk 50 μM 2 h, then 24 h
[16] = test system: A549 cells; experiment: Annexin V/PI double staining, flow cytometry; type: cell-based, human; settings: 24 h; for apoptotic cells: A549, 10 μM, control 1.4 ± 0.02%; for effect of NAC pre-treatment on apoptosis-inducing capability: A549, NAC 10 mM
Summary of the method: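 A549 cells treated with test compound for 24 h, then double-labelled with annexin V and PI and analysed by flow cytometry. Early apoptotic cells scored as annexin V-positive/PI-negative, and late apoptotic/necrotic cells as annexin V-positive/PI-positive. Both fractions were counted as apoptotic.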

[17] = Stability of complex 2 by 1H NMR; type: physicochemical; settings: DMSO-d6/D2O (v/v, 7/3), 37 °C
[18] = biological target: bovine serum albumin (BSA) (Bos taurus, UniProt P02769); experiment: Emission enhancement upon binding with BSA; settings: molar ratio BSA : Ir(III) 8 : 1
Chain of bovine serum albumin (BSA) (P02769 25-607): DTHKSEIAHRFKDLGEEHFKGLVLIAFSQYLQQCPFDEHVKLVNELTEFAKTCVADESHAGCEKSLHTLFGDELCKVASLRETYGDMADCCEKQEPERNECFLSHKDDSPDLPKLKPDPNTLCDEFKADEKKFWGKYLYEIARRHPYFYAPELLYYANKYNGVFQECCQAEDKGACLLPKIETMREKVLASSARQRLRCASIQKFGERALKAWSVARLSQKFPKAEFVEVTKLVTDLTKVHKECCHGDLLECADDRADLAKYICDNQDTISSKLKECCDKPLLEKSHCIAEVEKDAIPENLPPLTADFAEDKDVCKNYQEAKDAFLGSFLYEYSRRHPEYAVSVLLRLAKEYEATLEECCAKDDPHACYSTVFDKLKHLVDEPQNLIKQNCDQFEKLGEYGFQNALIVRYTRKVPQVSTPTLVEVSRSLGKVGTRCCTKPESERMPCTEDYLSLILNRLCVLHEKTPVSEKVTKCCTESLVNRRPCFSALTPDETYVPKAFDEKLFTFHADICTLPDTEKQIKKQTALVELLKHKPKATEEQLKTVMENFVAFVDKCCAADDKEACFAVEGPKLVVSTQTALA

[19] = test system: A549/LO2 coculture; experiment: Co-culture model of A549 and LO2 cells, annexin V/PI; type: cell-based, human; settings: 10 μM, 24 h, A549 Hoechst-prelabeled
[20] = test system: A549 cells; experiment: Microarray gene chip analysis; type: cell-based, human; settings: A549, 3 μM, 24 h

SMILES: F[P-](F)(F)(F)(F)F.Fc1c[c-]c(-c2ccccn2)c(F)c1.Fc1c[c-]c(-c2ccccn2)c(F)c1.OCc1ccnc(-c2cc(CO)ccn2)c1.[Ir+3] [Complex 3]
- IC50 [1]: 2.7 ± 0.2 µM
- IC50 [2]: 16.8 ± 1.2 µM
- IC50 [3]: 17.8 ± 1.4 µM
- IC50 [4]: 12.3 ± 1.1 µM
- IC50 [5]: 38 ± 1.9 µM
- IC50 [6]: 8.1 ± 0.5 µM
- Lipophilicity (log Po/w) [7]: 1.09
- impact on intracellular ATP levels [8]: not obvious

SMILES: ClCc1ccnc(-c2cc(CCl)ccn2)c1.F[P-](F)(F)(F)(F)F.Fc1c[c-]c(-c2ccccn2)c(F)c1.Fc1c[c-]c(-c2ccccn2)c(F)c1.[Ir+3] [Complex 4]
- IC50 [1]: 1.8 ± 0.1 µM
- IC50 [2]: 0.21 ± 0.02 µM
- cross-resistance with cisplatin [3]: not cross-resistant with cisplatin
- IC50 [3]: 0.74 ± 0.05 µM
- IC50 [4]: 0.66 ± 0.05 µM
- IC50 [5]: 1.04 ± 0.09 µM
- IC50 [6]: 1.5 ± 0.1 µM
- Lipophilicity (log Po/w) [7]: 2.12
- percentage of cells with mitochondrial membrane depolarization [9]: 82.4 ± 7.6%
- intracellular ATP level [8]: 20.2 ± 3.3 nM
- impact on intracellular ATP levels [8]: significant dose-dependent decrease
- non-mitochondrial respiration [10]: decrease
- ATP production (coupled respiration, OCR) [10]: dose-dependent decrease
- basal OCR [10]: decrease
- increase of mean fluorescent intensity (MFI) of DCF [11]: ~13.7 fold
- effect of NAC pre-treatment on antiproliferative potency [12]: significantly diminishes
- percentage of cells in the G0/G1 phase [13]: 88.8 ± 5.2%
- increase of caspase-3/7 activity [14]: ~1.7 fold
- effect of z-VAD-fmk pre-treatment on antiproliferative activity [15]: inhibits the antiproliferative activity
- apoptotic cells [16]: 61.5 ± 1.1%
- effect of NAC pre-treatment on apoptosis-inducing capability [16]: decreases the apoptosis-inducing capability

SMILES: N.N.[Cl][Pt][Cl] [Cisplatin, reference compound]
- IC50 [1]: 18.8 ± 1.4 µM
- IC50 [2]: 22.4 ± 2 µM
- IC50 [3]: 120 ± 6.5 µM
- IC50 [4]: 27.5 ± 2.5 µM
- IC50 [5]: 23.8 ± 2 µM
- IC50 [6]: 26.9 ± 1.9 µM

SMILES: ClCc1ccnc(-c2cc(CCl)ccn2)c1.F[P-](F)(F)(F)(F)F.[Ir+3].[c-]1ccccc1-c1ccccn1.[c-]1ccccc1-c1ccccn1 [Complex 2]
- IC50 [1]: 0.52 ± 0.04 µM
- selectivity for cancerous A549 cells over noncancerous LO2 cells ([2]; from IC50 values): ~11 fold
- IC50 [2]: 0.4 ± 0.02 µM
- cross-resistance with cisplatin [3]: not cross-resistant with cisplatin
- IC50 [3]: 0.64 ± 0.04 µM
- IC50 [4]: 0.33 ± 0.02 µM
- IC50 [5]: 1.4 ± 0.1 µM
- IC50 [6]: 4.5 ± 0.3 µM
- complex invariant (intact) ([17]; 48 h): about 98.5%
- complex transformed (hydrolysis of chloromethyl groups) ([17]; 7 days): about 26.2%
- Lipophilicity (log Po/w) [7]: 1.28
- emission enhancement upon binding with BSA [18]: ~11.6 fold
- percentage of cells with mitochondrial membrane depolarization [9]: 85.7 ± 1.7%
- intracellular ATP level [8]: 30.2 ± 2.4 nM
- impact on intracellular ATP levels [8]: significant dose-dependent decrease
- non-mitochondrial respiration [10]: decrease
- ATP production (coupled respiration, OCR) [10]: dose-dependent decrease
- basal OCR [10]: decrease
- increase of mean fluorescent intensity (MFI) of DCF [11]: approximately 5.5 fold
- effect of NAC pre-treatment on antiproliferative potency [12]: significantly diminishes
- percentage of cells in the G0/G1 phase [13]: 85.3 ± 4.4%
- increase of caspase-3/7 activity [14]: approximately 1.6 fold
- effect of z-VAD-fmk pre-treatment on antiproliferative activity [15]: inhibits the antiproliferative activity
- apoptotic cells [16]: 17.5 ± 0.8%
- effect of NAC pre-treatment on apoptosis-inducing capability [16]: decreases the apoptosis-inducing capability
- selective killing of cancer cells in co-culture [19]: most of the A549 cells (blue nuclei) are stained positively by both annexin V and PI, while the LO2 cells are still viable
- No. of down-regulated genes sets (p< 0.05, FC> 2) [20]: 715
- No. of up-regulated genes sets (p< 0.05, FC> 2) [20]: 507

SMILES: F[P-](F)(F)(F)(F)F.OCc1ccnc(-c2cc(CO)ccn2)c1.[Ir+3].[c-]1ccccc1-c1ccccn1.[c-]1ccccc1-c1ccccn1 [Complex 1]
- IC50 [1]: 10 ± 0.9 µM
- IC50 [2]: 24 ± 2 µM
- IC50 [3]: 42.2 ± 2.7 µM
- IC50 [4]: 24.5 ± 1.9 µM
- IC50 [5]: > 100 µM
- IC50 [6]: > 100 µM
- Lipophilicity (log Po/w) [7]: 0.23
- impact on intracellular ATP levels [8]: not obvious
